# What was measured:
# Type in all cases: functional
# [1] = system: Pseudomonas aeruginosa; test: Antimicrobial activity against Pseudomonas aeruginosa isolate PA475 expressing VIM-2 beta-lactamase
# [2] = system: Pseudomonas aeruginosa; test: Antimicrobial activity against Pseudomonas aeruginosa isolate PA462 expressing VIM-2 beta-lactamase
# [3] = system: Pseudomonas aeruginosa; test: Antimicrobial activity against Pseudomonas aeruginosa isolate PA500 expressing VIM-1 beta-lactamase
# [4] = system: Pseudomonas aeruginosa; test: Antimicrobial activity against Pseudomonas aeruginosa isolate PA477 expressing VIM-2 beta-lactamase in presence of Tazobactam
# [5] = system: Pseudomonas aeruginosa; test: Antimicrobial activity against metallo-beta-lactamase-negative Pseudomonas aeruginosa isolate PA459 in presence of Tazobactam
# [6] = system: Pseudomonas aeruginosa; test: Antimicrobial activity against metallo-beta-lactamase-negative Pseudomonas aeruginosa isolate PA459
# Outline: (§1)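 MBL-negative clinical P. aeruginosa isolates with reduced imipenem susceptibility, collected at the study hospital, some from cystic fibrosis patients. Species identity was confirmed by automated Gram-negative identification card. MIC was read in μg/ml.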
# [7] = system: Pseudomonas aeruginosa; test: Antimicrobial activity against metallo-beta-lactamase-negative Pseudomonas aeruginosa isolate PA507 in presence of Tazobactam
# [8] = system: Pseudomonas aeruginosa; test: Antimicrobial activity against metallo-beta-lactamase-negative Pseudomonas aeruginosa isolate PA507; outline: as §1
# [9] = system: Pseudomonas aeruginosa; test: Antimicrobial activity against metallo-beta-lactamase-negative Pseudomonas aeruginosa isolate PA509
# [10] = system: Pseudomonas aeruginosa; test: Antimicrobial activity against Pseudomonas aeruginosa isolate PA481 expressing VIM-2 beta-lactamase in presence of Tazobactam
# [11] = system: Pseudomonas aeruginosa; test: Antimicrobial activity against Pseudomonas aeruginosa isolate PA477 expressing VIM-2 beta-lactamase
# [12] = system: Pseudomonas aeruginosa; test: Antimicrobial activity against metallo-beta-lactamase-negative Pseudomonas aeruginosa isolate PA460
# [13] = system: Pseudomonas aeruginosa; test: Antimicrobial activity against Pseudomonas aeruginosa isolate PA475 expressing VIM-2 beta-lactamase in presence of Tazobactam
# [14] = system: Pseudomonas aeruginosa; test: Antimicrobial activity against Pseudomonas aeruginosa isolate PA510 expressing VIM-2 beta-lactamase
# [15] = system: Pseudomonas aeruginosa; test: Antimicrobial activity against Pseudomonas aeruginosa isolate PA465 expressing VIM-2 beta-lactamase
# [16] = system: Pseudomonas aeruginosa; test: Antimicrobial activity against Pseudomonas aeruginosa isolate PA510 expressing VIM-2 beta-lactamase in presence of Tazobactam
# [17] = system: Pseudomonas aeruginosa; test: Antimicrobial activity against metallo-beta-lactamase-negative Pseudomonas aeruginosa isolate PA479 in presence of Tazobactam
# [18] = system: Pseudomonas aeruginosa; test: Antimicrobial activity against metallo-beta-lactamase-negative Pseudomonas aeruginosa isolate PA509 in presence of Tazobactam
# [19] = system: Pseudomonas aeruginosa; test: Antimicrobial activity against metallo-beta-lactamase-negative Pseudomonas aeruginosa isolate PA494
# [20] = system: Pseudomonas aeruginosa; test: Antimicrobial activity against metallo-beta-lactamase-negative Pseudomonas aeruginosa isolate PA483 in presence of Tazobactam
# [21] = system: Pseudomonas aeruginosa; test: Antimicrobial activity against Pseudomonas aeruginosa isolate PA462 expressing VIM-2 beta-lactamase in presence of Tazobactam
# [22] = system: Pseudomonas aeruginosa; test: Antimicrobial activity against metallo-beta-lactamase-negative Pseudomonas aeruginosa isolate PA479
# [23] = system: Pseudomonas aeruginosa; test: Antimicrobial activity against Pseudomonas aeruginosa isolate PA500 expressing VIM-1 beta-lactamase in presence of Tazobactam
# [24] = system: Pseudomonas aeruginosa; test: Antimicrobial activity against Pseudomonas aeruginosa isolate PA399 expressing VIM-2 beta-lactamase
# [25] = system: Pseudomonas aeruginosa; test: Antimicrobial activity against Pseudomonas aeruginosa isolate PA469 expressing VIM-2 beta-lactamase
# [26] = system: Pseudomonas aeruginosa; test: Antimicrobial activity against Pseudomonas aeruginosa isolate PA469 expressing VIM-2 beta-lactamase in presence of Tazobactam
# [27] = system: Pseudomonas aeruginosa; test: Antimicrobial activity against metallo-beta-lactamase-negative Pseudomonas aeruginosa isolate PA494 in presence of Tazobactam
# [28] = system: Pseudomonas aeruginosa; test: Antimicrobial activity against Pseudomonas aeruginosa isolate PA399 expressing VIM-2 beta-lactamase in presence of Tazobactam
# [29] = system: Pseudomonas aeruginosa; test: Antimicrobial activity against Pseudomonas aeruginosa isolate PA465 expressing VIM-2 beta-lactamase in presence of Tazobactam
# [30] = system: Pseudomonas aeruginosa; test: Antimicrobial activity against metallo-beta-lactamase-negative Pseudomonas aeruginosa isolate PA460 in presence of Tazobactam
# [31] = system: Pseudomonas aeruginosa; test: Antimicrobial activity against Pseudomonas aeruginosa isolate PA481 expressing VIM-2 beta-lactamase
# [32] = system: Pseudomonas aeruginosa; test: Antimicrobial activity against metallo-beta-lactamase-negative Pseudomonas aeruginosa isolate PA483
# [33] = system: Pseudomonas aeruginosa; test: Antimicrobial activity against metallo-beta-lactamase-negative Pseudomonas aeruginosa isolate PA349; outline: as §1
# [34] = system: Pseudomonas aeruginosa; test: Antimicrobial activity against metallo-beta-lactamase-negative Pseudomonas aeruginosa isolate PA395; outline: as §1
# [35] = system: Pseudomonas aeruginosa; test: Antimicrobial activity against metallo-beta-lactamase-negative Pseudomonas aeruginosa isolate PA370; outline: as §1
# [36] = system: Pseudomonas aeruginosa; test: Antimicrobial activity against metallo-beta-lactamase-negative Pseudomonas aeruginosa isolate PA350; outline: as §1
# [37] = system: Pseudomonas aeruginosa; test: Antimicrobial activity against metallo-beta-lactamase-negative Pseudomonas aeruginosa isolate PA361; outline: as §1
# [38] = system: Pseudomonas aeruginosa; test: Antimicrobial activity against metallo-beta-lactamase-negative Pseudomonas aeruginosa isolate PA346; outline: as §1
# [39] = system: Pseudomonas aeruginosa; test: Antimicrobial activity against metallo-beta-lactamase-negative Pseudomonas aeruginosa isolate PA380; outline: as §1
# [40] = system: Pseudomonas aeruginosa; test: Antimicrobial activity against metallo-beta-lactamase-negative Pseudomonas aeruginosa isolate PA341; outline: as §1
# [41] = system: Pseudomonas aeruginosa; test: Antimicrobial activity against metallo-beta-lactamase-negative Pseudomonas aeruginosa isolate PA377; outline: as §1
# [42] = system: Pseudomonas aeruginosa; test: Antimicrobial activity against metallo-beta-lactamase-negative Pseudomonas aeruginosa isolate PA734 isolated from patient with cystic fibrosis; outline: as §1
# [43] = system: Pseudomonas aeruginosa; test: Antimicrobial activity against metallo-beta-lactamase-negative Pseudomonas aeruginosa isolate PA362; outline: as §1
# [44] = system: Pseudomonas aeruginosa; test: Antimicrobial activity against Pseudomonas aeruginosa PA554 expressing GIM-1 beta-lactamase
# Outline: (§2)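 Well-characterized MBL-producing control strains from earlier studies: nine P. aeruginosa and one A. baumannii. MIC was read in μg/ml and used to set screening breakpoints for MBL producers.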
# [45] = system: Pseudomonas aeruginosa; test: Antimicrobial activity against metallo-beta-lactamase-negative Pseudomonas aeruginosa isolate PA368; outline: as §1
# [46] = system: Pseudomonas aeruginosa; test: Antimicrobial activity against Pseudomonas aeruginosa PA430 expressing VIM-4 beta-lactamase; outline: as §2
# [47] = system: Pseudomonas aeruginosa; test: Antimicrobial activity against metallo-beta-lactamase-negative Pseudomonas aeruginosa isolate PA340; outline: as §1
# [48] = system: Pseudomonas aeruginosa; test: Antimicrobial activity against metallo-beta-lactamase-negative Pseudomonas aeruginosa isolate PA774 isolated from patient with cystic fibrosis; outline: as §1
# [49] = system: Pseudomonas aeruginosa; test: Antimicrobial activity against metallo-beta-lactamase-negative Pseudomonas aeruginosa isolate PA376
# [50] = system: Acinetobacter baumannii; test: Antimicrobial activity against Acinetobacter baumannii AB551 expressing SIM-1 beta-lactamase; outline: as §2
# [51] = system: Pseudomonas aeruginosa; test: Antimicrobial activity against metallo-beta-lactamase-negative Pseudomonas aeruginosa isolate PA364; outline: as §1
# [52] = system: Pseudomonas aeruginosa; test: Antimicrobial activity against Pseudomonas aeruginosa PA550 expressing VIM-1 beta-lactamase; outline: as §2
# [53] = system: Pseudomonas aeruginosa; test: Antimicrobial activity against Pseudomonas aeruginosa PA431 expressing IMP-1 beta-lactamase; outline: as §2
# [54] = system: Pseudomonas aeruginosa; test: Antimicrobial activity against metallo-beta-lactamase-negative Pseudomonas aeruginosa isolate PA339; outline: as §1
# [55] = system: Pseudomonas aeruginosa; test: Antimicrobial activity against metallo-beta-lactamase-negative Pseudomonas aeruginosa isolate PA381; outline: as §1
# [56] = system: Pseudomonas aeruginosa; test: Antimicrobial activity against Pseudomonas aeruginosa PA386 expressing IMP-13 beta-lactamase; outline: as §2
# [57] = system: Pseudomonas aeruginosa; test: Antimicrobial activity against Pseudomonas aeruginosa PA373 expressing VIM-2 beta-lactamase; outline: as §2
# [58] = system: Pseudomonas aeruginosa; test: Antimicrobial activity against metallo-beta-lactamase-negative Pseudomonas aeruginosa isolate PA758 isolated from patient with cystic fibrosis; outline: as §1
# [59] = system: Pseudomonas aeruginosa; test: Antimicrobial activity against Pseudomonas aeruginosa PA552 expressing IMP-1 beta-lactamase; outline: as §2
# [60] = system: Pseudomonas aeruginosa; test: Antimicrobial activity against metallo-beta-lactamase-negative Pseudomonas aeruginosa isolate PA342; outline: as §1
# [61] = system: Pseudomonas aeruginosa; test: Antimicrobial activity against metallo-beta-lactamase-negative Pseudomonas aeruginosa isolate PA356; outline: as §1
# [62] = system: Pseudomonas aeruginosa; test: Antimicrobial activity against Pseudomonas aeruginosa PA553 expressing SPM-1 beta-lactamase; outline: as §2
# [63] = system: Pseudomonas aeruginosa; test: Antimicrobial activity against metallo-beta-lactamase-negative Pseudomonas aeruginosa isolate PA382; outline: as §1
# [64] = system: Pseudomonas aeruginosa; test: Antimicrobial activity against metallo-beta-lactamase-negative Pseudomonas aeruginosa isolate PA736 isolated from patient with cystic fibrosis; outline: as §1
# [65] = system: Pseudomonas aeruginosa; test: Antimicrobial activity against metallo-beta-lactamase-negative Pseudomonas aeruginosa isolate PA360; outline: as §1
# [66] = system: Pseudomonas aeruginosa; test: Antimicrobial activity against metallo-beta-lactamase-negative Pseudomonas aeruginosa isolate PA352; outline: as §1
# [67] = system: Pseudomonas aeruginosa; test: Antimicrobial activity against metallo-beta-lactamase-negative Pseudomonas aeruginosa isolate PA355; outline: as §1
# [68] = system: Pseudomonas aeruginosa; test: Antimicrobial activity against Pseudomonas aeruginosa PA399 expressing VIM-2 beta-lactamase; outline: as §2
smiles,measurement,setting,value
CCN1CCN(C(=O)N[C@@H](C(=O)N[C@@H]2C(=O)N3[C@@H]2SC(C)(C)[C@@H]3C(=O)O)c2ccccc2)C(=O)C1=O [PIPERACILLIN],MIC,[1],≥ 128 µg/mL
same,MIC,[2],≥ 128 µg/mL
same,MIC,[3],≥ 128 µg/mL
same,MIC,[4],≥ 128 µg/mL
same,MIC,[5],≥ 128 µg/mL
same,MIC,[6],≥ 128 µg/mL
same,MIC,[7],≥ 128 µg/mL
same,MIC,[8],≥ 128 µg/mL
same,MIC,[9],≥ 128 µg/mL
same,MIC,[10],≥ 128 µg/mL
same,MIC,[11],≥ 128 µg/mL
same,MIC,[12],≥ 128 µg/mL
same,MIC,[13],≥ 128 µg/mL
same,MIC,[14],≥ 128 µg/mL
same,MIC,[15],≥ 128 µg/mL
same,MIC,[16],≥ 128 µg/mL
same,MIC,[17],≥ 128 µg/mL
same,MIC,[18],≥ 128 µg/mL
same,MIC,[19],≥ 128 µg/mL
same,MIC,[20],≥ 128 µg/mL
same,MIC,[21],≥ 128 µg/mL
same,MIC,[22],≥ 128 µg/mL
same,MIC,[23],≥ 128 µg/mL
same,MIC,[24],≥ 128 µg/mL
same,MIC,[25],≥ 128 µg/mL
same,MIC,[26],≥ 128 µg/mL
same,MIC,[27],≥ 128 µg/mL
same,MIC,[28],≥ 128 µg/mL
same,MIC,[29],64 µg/mL
same,MIC,[30],≥ 128 µg/mL
same,MIC,[31],≥ 128 µg/mL
same,MIC,[32],≥ 128 µg/mL
CC(C)(O/N=C(\C(=O)N[C@@H]1C(=O)N2C(C(=O)[O-])=C(C[n+]3ccccc3)CS[C@H]12)c1csc(N)n1)C(=O)O [CEFTAZIDIME],MIC,[33],8 µg/mL
same,MIC,[1],≥ 64 µg/mL
same,MIC,[34],≥ 64 µg/mL
same,MIC,[2],≥ 64 µg/mL
same,MIC,[35],8 µg/mL
same,MIC,[3],≥ 64 µg/mL
same,MIC,[6],32 µg/mL
same,MIC,[36],4 µg/mL
same,MIC,[37],≥ 64 µg/mL
same,MIC,[8],32 µg/mL
same,MIC,[38],4 µg/mL
same,MIC,[9],32 µg/mL
same,MIC,[39],4 µg/mL
same,MIC,[11],≥ 64 µg/mL
same,MIC,[12],32 µg/mL
same,MIC,[40],≥ 64 µg/mL
same,MIC,[41],8 µg/mL
same,MIC,[14],≥ 64 µg/mL
same,MIC,[42],4 µg/mL
same,MIC,[43],32 µg/mL
same,MIC,[44],≥ 64 µg/mL
same,MIC,[45],4 µg/mL
same,MIC,[15],≥ 64 µg/mL
same,MIC,[46],≥ 64 µg/mL
same,MIC,[47],4 µg/mL
same,MIC,[48],≥ 64 µg/mL
same,MIC,[49],16 µg/mL
same,MIC,[50],≥ 64 µg/mL
same,MIC,[51],4 µg/mL
same,MIC,[52],≥ 64 µg/mL
same,MIC,[53],≥ 64 µg/mL
same,MIC,[19],32 µg/mL
same,MIC,[54],8 µg/mL
same,MIC,[22],≥ 64 µg/mL
same,MIC,[55],4 µg/mL
same,MIC,[56],≥ 64 µg/mL
same,MIC,[57],≥ 64 µg/mL
same,MIC,[58],4 µg/mL
same,MIC,[24],≥ 64 µg/mL
same,MIC,[59],≥ 64 µg/mL
same,MIC,[25],≥ 64 µg/mL
same,MIC,[60],4 µg/mL
same,MIC,[61],4 µg/mL
same,MIC,[62],≥ 64 µg/mL
same,MIC,[63],4 µg/mL
same,MIC,[64],≥ 64 µg/mL
same,MIC,[31],≥ 64 µg/mL
same,MIC,[65],16 µg/mL
same,MIC,[66],4 µg/mL
same,MIC,[67],4 µg/mL
same,MIC,[68],≥ 64 µg/mL
same,MIC,[32],≥ 64 µg/mL
